Experimental data published in ChEMBL document CHEMBL1255483, “Intra- and extracellular activities of dicloxacillin against Staphylococcus aureus in vivo and in vitro” (Antimicrob Agents Chemother, 2010).
In brackets after ≈: the same amount, converted by molar mass. Activity calls are given as the source filed them. The calls are words filed in the database; no cut-off is given here.

Assays:
[1] = fT>MIC in Staphylococcus aureus E19977 infected NMRI mouse at 400 mg/kg administered every 12 hrs; format: functional
How it was run: (§1)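 Calculated percentage of 24 h at steady state that free plasma DCX exceeds the strain MIC (microdilution, pH 7.4). Concentrations were simulated from single subcutaneous dose plasma curves in NMRI mice (S. lutea bioassay), adjusted with a square-root model of concentration-dependent free fraction from ultrafiltration. The regimen was dosed subcutaneously in mice infected intraperitoneally with 10^7.4 CFU, and peritoneal CFU were read after 24 h of therapy.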

[2] = fT>MIC in Staphylococcus aureus E19977 infected NMRI mouse at 300 mg/kg administered every 12 hrs; format: functional; how it was run: as §1
Staphylococcus aureus [3] = assay: Bacteriostatic activity against Staphylococcus aureus ATCC 25923 infected in human THP-1 cells at 10 times MIC after 5 hrs; format: functional, organism-based
How it was run: (§2)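 Human THP-1 macrophages were infected with opsonized S. aureus at 4 bacteria per macrophage for 45 min. Non-phagocytized bacteria were removed by washing and a brief incubation in PBS with gentamicin 50 mg/liter. Cells were then incubated up to 24 h with DCX over a wide range of extracellular concentrations. The read-out was Δlog CFU per mg cell protein versus time zero (n = 3), with sigmoidal fitting and Cstatic by interpolation.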

Staphylococcus aureus [4] = assay: Bacteriostatic activity against Staphylococcus aureus ATCC 25923 infected in human THP-1 cells at MIC after 5 hrs; format: functional, organism-based; how it was run: as §2
Staphylococcus aureus [5] = assay: Bactericidal activity against Staphylococcus aureus ATCC 25923 assessed as log reduction in bacterial count at 100 times MIC after 24 hrs by time-kill assay; format: functional
How it was run: (§3)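 Broth time-kill: MSSA at 10⁶ CFU/ml exposed to a wide range of dicloxacillin concentrations. CFU counted after 5 and 24 h and expressed as change in log₁₀ CFU/ml from time zero. Multiples refer to the MIC by CLSI microdilution at pH 7.4. n = 3.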

Staphylococcus aureus [6] = assay: Bactericidal activity against Staphylococcus aureus E19977 assessed as log reduction in bacterial count at 10 times MIC after 5 hrs by time-kill assay; format: functional; how it was run: as §3
Staphylococcus aureus [7] = assay: Bactericidal activity against Staphylococcus aureus E19977 assessed as log reduction in bacterial count at 100 times MIC after 5 hrs by time-kill assay; format: functional; how it was run: as §3
Staphylococcus aureus [8] = assay: Bactericidal activity against Staphylococcus aureus ATCC 25923 assessed as log reduction in bacterial count at 10 times MIC after 5 hrs by time-kill assay; format: functional; how it was run: as §3
Staphylococcus aureus [9] = assay: Bactericidal activity against Staphylococcus aureus E19977 infected in human THP1 cells assessed as log reduction in bacterial count at 100 times MIC after 24 hrs by time-kill assay; format: functional, THP-1
How it was run: (§4)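 Intracellular model in THP-1 macrophages: opsonized S. aureus was added at 4 bacteria per macrophage for 45 min. Non-phagocytized bacteria were removed by washing and brief PBS incubation with gentamicin (50 mg/liter). Cells were then incubated up to 24 h with a wide range of extracellular dicloxacillin concentrations. Result is change in log₁₀ CFU per mg cell protein from time zero. n = 3.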

Staphylococcus aureus [10] = assay: Bacteriostatic activity against Staphylococcus aureus ATCC 25923 infected in human THP-1 cells at MIC after 24 hrs; format: functional, organism-based; how it was run: as §2
[11] = AUC (24 hrs) in NMRI mouse at 60 mg/kg, sc; format: ADME, organism-based; parameters: time < 24 hr, dose 60 mg/kg, route subcutaneous; conditions: plasma
How it was run: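 Single subcutaneous DCX doses given to NMRI mice. Blood was collected into EDTA tubes, and plasma drug was assayed by microbiological bioassay with S. lutea ATCC 9391 (detection limit 1.5 mg/liter, linear to 100 mg/liter). Values came from noncompartmental analysis. Terminal half-life was fitted monoexponentially to the last four time points. AUC24 combined the trapezoidal rule over mean points with exact integration of the fitted curve extrapolated to 24 h.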

[12] = Ratio of fAUC (24 hrs) in NMRI mouse at 76 mg/kg administered every 2 hrs to MIC for Staphylococcus aureus E19977; format: functional
How it was run: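 Modeled free AUC over 24 h divided by the MIC, not measured directly. Single subcutaneous DCX doses were given to NMRI mice, and plasma was assayed by S. lutea bioassay. Noncompartmental analysis used trapezoidal mean points plus a fitted monoexponential extrapolated to 24 h. Free fraction came from a square-root fit to plasma ultrafiltration binding (10–400 mg/liter spike, 1 h, 37°C). The MIC was measured by broth microdilution at pH 7.4.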

[13] = Ratio of fAUC (24 hrs) in NMRI mouse at 120 mg/kg administered every 24 hrs to MIC for Staphylococcus aureus E19977; format: functional
How it was run: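 Free-drug AUC24/MIC was modelled for repeated subcutaneous regimens. Single-dose NMRI plasma concentration-time curves were combined with the best-fitting square-root expression for the concentration-dependent free fraction. The result was divided by the E19977 MIC.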

Mus musculus [14] = organism: Mus musculus; assay: Protein binding in NMRI mouse at 270 mg/l by ultrafiltration; format: ADME, organism-based; conditions: in vivo
How it was run: (§5)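 Plasma binding was measured by ultrafiltration. EDTA blood from healthy mice, or from NMRI mice infected intraperitoneally for 6 h with E19977, was spiked with DCX at 10–400 mg/liter, with PBS controls. Samples were held 1 h at 37°C, then centrifuged through 30-kDa filters at 3,000 × g for 8 min at 37°C. Total and filtrate drug were measured by S. lutea bioassay.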

Mus musculus [15] = organism: Mus musculus; assay: Protein binding in NMRI mouse at 90 mg/l by ultrafiltration; format: ADME, organism-based; conditions: in vivo; how it was run: as §5
Mus musculus [16] = organism: Mus musculus; assay: Protein binding in NMRI mouse infected with Staphylococcus aureus E19977 at 90 mg/l by ultrafiltration; format: ADME, organism-based; conditions: in vivo; how it was run: as §5
[17] = fT>MIC in Staphylococcus aureus E19977 infected NMRI mouse at 76 mg/kg administered every 2 hrs; format: functional; how it was run: as §1
Staphylococcus aureus [18] = assay: Bactericidal activity against Staphylococcus aureus ATCC 25923 infected in human THP1 cells assessed as log reduction in bacterial count at 100 times MIC after 24 hrs by time-kill assay; format: functional, THP-1; how it was run: as §4
Staphylococcus aureus [19] = assay: Bactericidal activity against Staphylococcus aureus ATCC 25923 infected in human THP1 cells assessed as log reduction in bacterial count at 10 times MIC after 24 hrs by time-kill assay; format: functional, THP-1; how it was run: as §4
Staphylococcus aureus [20] = assay: Bacteriostatic activity against Staphylococcus aureus E19977 infected in human THP-1 cells at 100 times MIC after 5 hrs; format: functional, organism-based; how it was run: as §2
Staphylococcus aureus [21] = assay: Bacteriostatic activity against Staphylococcus aureus E19977 infected in human THP-1 cells at 10 times MIC after 5 hrs; format: functional, organism-based; how it was run: as §2
Staphylococcus aureus [22] = assay: Bacteriostatic activity against Staphylococcus aureus E19977 infected in human THP-1 cells at MIC after 5 hrs; format: functional, organism-based; how it was run: as §2
[23] = fT>MIC in Staphylococcus aureus E19977 infected NMRI mouse at 80 mg/kg administered every 3 hrs
Staphylococcus aureus [24] = assay: Antimicrobial activity against Staphylococcus aureus E19977 by broth microdilution method at pH 7.4
Staphylococcus aureus [25] = assay: Antimicrobial activity against Staphylococcus aureus ATCC 25923 by broth microdilution method at pH 5.4
[26] = Ratio of fCmax in NMRI mouse at 340 mg/kg administered every 24 hrs to MIC for Staphylococcus aureus E19977
[27] = Ratio of fAUC (24 hrs) in NMRI mouse at 340 mg/kg administered every 24 hrs to MIC for Staphylococcus aureus E19977

Cc1onc(-c2c(Cl)cccc2Cl)c1C(=O)N[C@@H]1C(=O)N2[C@@H]1SC(C)(C)[C@@H]2C(=O)O [DICLOXACILLIN]
fT>MIC [1]: 35.97% | fT>MIC [2]: 35.28% | Activity (Staphylococcus aureus [3]): Active | Activity (Staphylococcus aureus [4]): Active | FC (Staphylococcus aureus [5]): 3 | FC (Staphylococcus aureus [6]): <1 | FC (Staphylococcus aureus [7]): <1 | FC (Staphylococcus aureus [8]): <1 | FC (Staphylococcus aureus [9]): <1 | Activity (Staphylococcus aureus [10]): Active | AUC at 24 h [11]: 70400 ng·h/mL | fAUC/MIC [12]: 227.43 h | fAUC/MIC [13]: 43.95 h | Activity (Mus musculus [14]): 84.9% | Activity (Mus musculus [15]): 88.7% | Activity (Mus musculus [16]): 85.6% | fT>MIC [17]: 100% | FC (Staphylococcus aureus [18]): <1 | FC (Staphylococcus aureus [19]): <1 | Activity (Staphylococcus aureus [20]): Active | Activity (Staphylococcus aureus [21]): Active | Activity (Staphylococcus aureus [22]): Active | fT>MIC [23]: 66.67% | MIC (Staphylococcus aureus [24]): 0.5 µg/mL (≈ 1.06 µM) | MIC (Staphylococcus aureus [25]): 0.031 µg/mL (≈ 0.0659 µM) | Ratio [26]: 233.35 | fAUC/MIC [27]: 259.37 h
